Values after ≈ are worked out from the molar mass of the structure shown. Active and inactive are the calls of the source. The rule behind the calls is not given here.
Legend:
Nakaseomyces glabratus [1] = assay: Fungicidal activity against Candida glabrata ATCC 2001 at 4 times MIC incubated for 24 hrs by time kill assay; type: functional; conditions: CBS 138
Method in brief: (§1)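 Overnight YPD cultures were diluted in RPMI 1640 to OD600 0.12–0.13; initial inoculum 1–4 × 10^5 CFU/mL. […] Shaken at 200 rpm, 35 °C, for 24 h, sampling at 0, 3, 6, 9, 12 and 24 h. Serial dilutions were plated on PDA and CFU counted; detection limit 100 CFU/mL; duplicate.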

Candida albicans [2] = assay: Antifungal activity against Candida albicans ATCC 10231 after 48 hrs by broth dilution method; type: functional; conditions: ATCC 10231, 48 h
Candida albicans [3] = assay: Antifungal activity against Candida albicans ATCC 64124 after 48 hrs by broth dilution method; type: functional; conditions: Candida albicans, ATCC 64124, 48 h
Method in brief: (§2)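 CLSI M27-A3 broth microdilution with minor modifications. Overnight YPD culture grown at 35 °C, 200 rpm, adjusted to OD600 0.12, diluted in RPMI 1640 buffered to pH 7.0 with 0.165 M MOPS to a final 1–2 × 10^3 CFU/mL. Test compounds at 0.015–31.3 µg/mL, 48 h at 35 °C, DMSO <1.25%. […] Triplicate.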

Candida albicans [4] = assay: Antifungal activity against itraconazole and fluconazole susceptible Candida albicans ATCC MYA-2876 after 48 hrs by broth dilution method; type: functional; conditions: Candida albicans, ATCC MYA-2876, 48 h
Candida albicans [5] = assay: Antifungal activity against itraconazole and fluconazole resistant Candida albicans ATCC 90819 after 48 hrs by broth dilution method; type: functional; conditions: Candida albicans, ATCC 90819, 48 h; method in brief: as §2
Candida albicans [6] = assay: Antifungal activity against itraconazole and fluconazole susceptible Candida albicans ATCC MYA-2310 after 48 hrs by broth dilution method; type: functional; conditions: Candida albicans, ATCC MYA-2310, 48 h
Candida albicans [7] = assay: Antifungal activity against itraconazole and fluconazole resistant Candida albicans ATCC MYA-1237 after 48 hrs by broth dilution method; type: functional; conditions: Candida albicans, ATCC MYA-1237, 48 h; method in brief: as §2
Candida albicans [8] = assay: Antifungal activity against itraconazole and fluconazole resistant Candida albicans ATCC MYA-1003 after 48 hrs by broth dilution method; type: functional; conditions: Candida albicans, ATCC MYA-1003, 48 h; method in brief: as §2
Nakaseomyces glabratus [9] = assay: Antifungal activity against Candida glabrata ATCC 2001 after 48 hrs by broth dilution method; type: functional, CBS 138; conditions: Nakaseomyces glabratus, CBS 138, 48 h
Pichia kudriavzevii = assay: Antifungal activity against Candida krusei ATCC 6258 after 48 hrs by broth dilution method; type: functional; conditions: Pichia kudriavzevii, ATCC 6258, 48 h
Method in brief: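 Yeasts tested per CLSI M27-A3 with minor changes. An overnight YPD culture (35 °C, 200 rpm) was adjusted to OD600 0.12 and diluted in MOPS-buffered RPMI 1640 (pH 7.0) to a final 1–2 × 10^3 CFU/mL. Compounds 0.015–31.3 µg/mL, DMSO <1.25%.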

Candida parapsilosis [10] = assay: Antifungal activity against Candida parapsilosis ATCC 22019 after 48 hrs by broth dilution method; type: functional; conditions: Lodderomyces parapsilosis, ATCC 22019, 48 h
Aspergillus flavus = assay: Antifungal activity against Aspergillus flavus ATCC MYA-3631 after 48 hrs by broth dilution method; type: functional; conditions: ATCC MYA-3631, 48 h
Aspergillus nidulans [11] = assay: Antifungal activity against Aspergillus nidulans ATCC 38163 after 48 hrs by broth dilution method; type: functional; conditions: Aspergillus nidulans, ATCC 38163, 48 h
Method in brief: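 A. nidulans run per CLSI M38-A2. PDA spores were filtered through glass wool and counted by hemocytometer. Test range 0.03–31.3 µg/mL in MOPS-buffered RPMI 1640 (pH 7.0), final 5 × 10^5 CFU/mL.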

Aspergillus terreus = assay: Antifungal activity against Aspergillus terreus ATCC MYA-3633 after 48 hrs by broth dilution method; type: functional; conditions: Aspergillus terreus, ATCC MYA-3633, 48 h
Method in brief: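 Molds tested per CLSI M38-A2. Spores were harvested from sporulating PDA cultures by filtering through glass wool and counted on a hemocytometer. Serial dilutions (0.03–31.3 µg/mL) were made in RPMI 1640 buffered to pH 7.0 with 0.165 M MOPS, final inoculum 5 × 10^5 CFU/mL.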

Candida albicans [12] = assay: Antifungal activity against Candida albicans ATCC 10231 after 48 hrs in the presence of 10% FBS by broth dilution method; type: functional; conditions: ATCC 10231, 48 h
Candida parapsilosis [13] = assay: Antifungal activity against Candida parapsilosis ATCC 22019 after 48 hrs in the presence of 10% FBS by broth dilution method; type: functional; conditions: Lodderomyces parapsilosis, ATCC 22019, 48 h
Aspergillus nidulans [14] = assay: Antifungal activity against Aspergillus nidulans ATCC 38163 after 48 hrs in the presence of 10% FBS by broth dilution method; type: functional; conditions: ATCC 38163, 48 h
Candida albicans [15] = assay: Antibiofilm activity against voriconazole resistant Candida albicans ATCC 64124 sessile cells incubated for 24 hrs by XTT reduction assay; type: functional; conditions: ATCC 64124, 24 h
Method in brief: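 Strain B grown overnight in YPD broth at 35 °C, diluted to OD600 0.1 (~10^6 CFU/mL), then grown statically for 24 h at 37 °C to form biofilm. Washed with PBS, then drug in RPMI 1640 at 0.12–62.5 µg/mL for 24 h at 37 °C. Read-out: XTT 0.5 mg/mL with menadione 1 µM, 2 h, A490. SMIC50/SMIC80 are 50%/80% decreases versus drug-free biofilm. Duplicate.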

Candida parapsilosis [16] = assay: Fungistatic activity against Candida parapsilosis ATCC 22019 up to 8 times MIC incubated for 24 hrs by time kill assay; type: functional; method in brief: as §1
[17] = Cytotoxicity against human A549 cells assessed as cell survival at 7.8 ug/mL after 24 hrs by resazurin-based fluorescence assay; conditions: read-out: Survival
Method in brief: (§3)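 Cells were grown in DMEM with 10% FBS and 1% Pen/Strep at 37 °C, 5% CO2. HEK-293 was seeded at 10000 cells/well; A549 and BEAS-2B at 3000 cells/well. After 16 h, cells were exposed for 24 h to final 0.13–31 µg/mL in 0.1–0.4% DMSO, then given resazurin for 6–10 h. Read at ex 560/em 590. […] Run in duplicate.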

[18] = Cytotoxicity against HEK293 cells assessed as cell survival at 7.8 ug/mL after 24 hrs by resazurin-based fluorescence assay; conditions: human, read-out: Survival; method in brief: as §3
[19] = Cytotoxicity against human BEAS2B cells assessed as cell survival at 7.8 ug/mL after 24 hrs by resazurin-based fluorescence assay; conditions: BEAS-2B cells, read-out: Survival; method in brief: as §3
[20] = Aqueous solubility of the compound; type: physicochemical; conditions: buffer
[21] = Solubility of the compound in DMSO; type: physicochemical
Candida albicans [22] = assay: Ratio of MIC80 for voriconazole resistant Candida albicans ATCC 64124 sessile cells to MIC for voriconazole resistant Candida albicans ATCC 64124; type: functional
Candida albicans [23] = assay: Antifungal activity against Candida albicans ATCC 10231 at 7.8 ug/mL incubated for 1 hr by propidium iodide staining-based fluorescence microscopic method; type: functional
Method in brief: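 C. albicans ATCC 10231 grown overnight in YPD broth at 35 °C with shaking at 200 rpm, then transferred to RPMI 1640. Cells were exposed to drug and stained with propidium iodide, which enters only cells with compromised membranes. Uptake was judged by fluorescence microscopy against an untreated control.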

Candida albicans [24] = assay: Inhibition of 14alpha-demethylase in Candida albicans ATCC 10231 assessed as ergosterol levels at 0.975 ug/mL by GC-MS analysis; design: scale not given: the % may be the effect or the level left
Method in brief: (§4)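 C. albicans ATCC 10231 was treated with drug or DMSO (no-drug control). Sterols were extracted and analysed by GC-MS; lanosterol, eburicol, ergosterol and 14α-methyl ergosta-8,24(28)-diene-3β,6α-diol were quantified as percent of sterols.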

Candida albicans [25] = assay: Inhibition of 14alpha-demethylase in Candida albicans ATCC 10231 assessed as lanosterol levels at 0.975 ug/mL by GC-MS analysis; design: scale not given: the % may be the effect or the level left; method in brief: as §4
Candida albicans [26] = assay: Inhibition of 14alpha-demethylase in Candida albicans ATCC 10231 assessed as eburicol levels at 0.975 ug/mL by GC-MS analysis; design: scale not given: the % may be the effect or the level left; method in brief: as §4
Candida albicans [27] = assay: Inhibition of 14alpha-demethylase in Candida albicans ATCC 10231 assessed as 14alpha-methyl ergosta-8,24(28)-dien-3beta,6alpha-diol levels at 0.975 ug/mL by GC-MS analysis; design: scale not given: the % may be the effect or the level left; method in brief: as §4
Candida albicans [28] = assay: Inhibition of 14alpha-demethylase in Candida albicans ATCC 10231 assessed as total sterol levels at 0.975 ug/mL by GC-MS analysis; design: scale not given: the % may be the effect or the level left; method in brief: as §4

SMILES | MIC (Candida albicans [2]) [µM] | MIC (Candida albicans [3]) [µM] | MIC (Candida albicans [4]) [µM] | MIC (Candida albicans [5]) [µM] | MIC (Candida albicans [6]) [µM] | MIC (Candida albicans [7]) [µM] | MIC (Candida albicans [8]) [µM] | MIC (Nakaseomyces glabratus [9]) [µM] | MIC (Pichia kudriavzevii) [µM] | MIC (Candida parapsilosis [10]) [µM] | MIC (Aspergillus flavus) [µM] | MIC (Aspergillus nidulans [11]) [µM] | MIC (Aspergillus terreus) [µM] | MIC (Candida albicans [12]) [µg/mL] | MIC (Candida parapsilosis [13]) [µg/mL] | MIC (Aspergillus nidulans [14]) [µg/mL] | MIC50 (Candida albicans [15]) [µg/mL] | MIC80 (Candida albicans [15]) [µg/mL] | solubility [20] | solubility [21] | other results
CCCCCCCCCCCCN1CCN(CC(O)(Cn2cncn2)c2ccc(F)cc2F)CC1 (stereo not drawn) | 3.9 (≈ 1.92 µg/mL) | 15.9 (≈ 7.82 µg/mL) | 7.9 (≈ 3.88 µg/mL) | 7.9 (≈ 3.88 µg/mL) | 15.9 (≈ 7.82 µg/mL) | 15.9 (≈ 7.82 µg/mL) | 31.7 (≈ 15.6 µg/mL) | 2 (≈ 0.983 µg/mL) | 0.98 (≈ 0.482 µg/mL) | 0.03 (≈ 0.0148 µg/mL) | 3.9 (≈ 1.92 µg/mL) | 7.9 (≈ 3.88 µg/mL) | 7.9 (≈ 3.88 µg/mL) | 1.95 | 0.06 | 3.9 | 7.8 (≈ 15.9 µM) | 15.6 (≈ 31.7 µM) | Soluble | Soluble | Activity (Nakaseomyces glabratus [1]): Active; Activity (Candida parapsilosis [16]): Active; viability at 24 h, 7.8 ug/mL [17]: < 40%; viability at 24 h, 7.8 ug/mL [18]: < 40%; viability at 24 h, 7.8 ug/mL [19]: < 40%; Ratio (Candida albicans [22]): 1 - 2
CCCCCCCCCCCCN1CCN(CC(O)(Cn2cncn2)c2ccc(Cl)cc2Cl)CC1 (stereo not drawn) | 3.7 (≈ 1.94 µg/mL) | 14.9 (≈ 7.82 µg/mL) | 7.4 (≈ 3.88 µg/mL) | 7.4 (≈ 3.88 µg/mL) | 7.4 (≈ 3.88 µg/mL) | 7.4 (≈ 3.88 µg/mL) | 3.7 (≈ 1.94 µg/mL) | 1.9 (≈ 0.997 µg/mL) | 3.7 (≈ 1.94 µg/mL) | 0.46 (≈ 0.241 µg/mL) | 7.4 (≈ 3.88 µg/mL) | 3.7 (≈ 1.94 µg/mL) | 3.7 (≈ 1.94 µg/mL) | 1.95 | 0.24 | 3.9 | 15.6 (≈ 29.7 µM) | 31.3 (≈ 59.7 µM) | Soluble | Soluble | Activity (Candida albicans [23]): inactive; Activity (Candida albicans [24]): 50.6%; Activity (Candida albicans [25]): 29.5%; Activity (Candida albicans [26]): 1.15%; Activity (Candida albicans [27]): 11.1%; Ratio (Candida albicans [22]): 2 - 4; Activity (Candida albicans [28]): 3.56 to 4.08%
